Results: ChEMBL document CHEMBL1629590, “Variety of antiprion compounds discovered through an in silico screen based on cellular-form prion protein structure: Correlation between antiprion activity and binding affinity” (Antimicrob Agents Chemother, 2009)

Key:
[1] = biological target: Major prion protein (Mus musculus) (UniProt P04925); test: Antiprion activity against mouse recombinant PrP expressed in Fukuoka-1 stain infected mouse GT1-7 cells assessed as remaining PrP-res level at 10 uM after 72 hrs by Western blotting relative to control; format: cell-based
How it was run: (§1)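 GT+FK cells (GT1-7 neuronal line persistently infected with Fukuoka-1 agent) in DMEM/10% FBS, 37°C, 5% CO2; 1.5 × 10⁵ cells/well, dosed 15 h after plating with compound from fresh 10 mM DMSO stock (vehicle 0.1%) for 72 h. Lysates in Triton X-100/deoxycholate buffer adjusted to 2 mg/ml protein; PrP^Sc by Western blot with M-20 antibody, densitometry versus solvent control; effective if <70% of control; ≥2 independent experiments.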

[2] = biological target: Major prion protein (Mus musculus) (UniProt P04925); test: Antiprion activity against mouse recombinant PrP expressed in Fukuoka-1 stain infected mouse GT1-7 cells at 10 uM after 72 hrs by Western blotting; format: cell-based; how it was run: as §1
Major prion protein = Major prion protein (Mus musculus, UniProt P04925); test: Binding affinity to mouse recombinant PrP (121-231) after 10 mins by surface plasmon resonance assay
How it was run: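 Recombinant mouse PrP(121-231) immobilized on CM5 chip; compounds at various concentrations injected in HEPES-buffered saline (pH 7.4) with 0.1% P20 and 5% DMSO, 1 min at 30 μl/min, then buffer alone for 10 min. Blank-chip corrected; Kd fitted from concentration dependence of sensorgram response.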

[3] = Solubility of the compound; format: physicochemical

Chain of Major prion protein (P04925 whole entry): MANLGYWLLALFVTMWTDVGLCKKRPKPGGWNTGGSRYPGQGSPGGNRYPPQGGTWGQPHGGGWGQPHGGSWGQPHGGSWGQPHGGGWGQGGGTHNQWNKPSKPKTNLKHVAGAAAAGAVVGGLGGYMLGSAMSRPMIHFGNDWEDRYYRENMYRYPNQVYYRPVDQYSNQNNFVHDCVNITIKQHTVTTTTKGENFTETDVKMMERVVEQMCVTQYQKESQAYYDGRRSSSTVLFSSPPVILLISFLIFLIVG
Chain of Major prion protein (Mus musculus) (P04925 whole entry): as above

| Compound | Activity [1] | further results |
| --- | --- | --- |
| Cc1ccc(NC(=O)CN2C(=O)NC3(CCc4ccccc43)C2=O)cc1 (stereo not drawn) | 150% | – |
| CCCCNc1nc2ccccc2n1CC(=O)N1CCc2ccccc21 | 37.3% | Activity [2]: < 70%; Kd (Major prion protein; read-out: Kd): 20 µM |
| O=C(COc1ncnc2ccccc12)NC1CCCc2ccccc21 (stereo not drawn) | 53% | – |
| Cc1cccc2cc3c(N)c(C(=O)NC4CCCC4)sc3nc12 | 41.9% | Activity [2]: < 70%; Kd (Major prion protein; read-out: Kd): 86.1 µM |
| O=C(CCc1nc2ccccc2c(=O)[nH]1)NC1CCCc2ccccc21 (stereo not drawn) | 65% | – |
| CC(=O)N(Cc1ccccc1)Cc1cc2cccc(C)c2n2nnnc12 | – | Kd (Major prion protein): Not Active |
| Cc1cc2cc3c(cc2nc1SCCN1CCCCC1)OCCO3 | 47.4% | Activity [2]: < 70%; Kd (Major prion protein; read-out: Kd): 50.8 µM |
| CN1/C(=C/C(=O)Nc2cccs2)c2ccccc2CC1(C)C | 57.4% | – |
| N#Cc1c(NC(=O)c2cc3c(s2)CCCC3)sc2c1CCCC2 | 66.9% | – |
| CCCc1nc2ccccc2n1CC(=O)N1CCCc2ccccc21 | 67.2% | – |
| O=C(CSc1nc2ccccc2[nH]1)NC1CCCc2ccccc21 (stereo not drawn) | 64.9% | – |
| O=C1c2cccc3cccc(c23)N1CC(=O)N1CC2CCC1C2 (stereo not drawn) | 65% | – |
| O=C(CN1C(=O)NC2(CCCc3ccccc32)C1=O)N1CCCCC1 (stereo not drawn) | 67.1% | – |
| CC1CCCCN1CC(=O)Nc1sc2c(c1C#N)CCCCC2 (stereo not drawn) | 58.8% | Kd (Major prion protein; read-out: Kd): 21.9 µM |
| C=CCNC(=O)NC(=O)CSc1nc2ccccc2n1CC(C)C | – | Kd (Major prion protein): Not Active |
| CC1Cc2ccccc2N1C(=O)COc1ncnc2sccc12 (stereo not drawn) | 67.4% | – |
| O=C(Cc1c[nH]c2ccccc12)NC1CCc2ccccc2C1 (stereo not drawn) | 55.3% | Kd (Major prion protein; read-out: Kd): 48.6 µM |
| O=C(NCc1ccccn1)C1CC2c3ccccc3C1c1ccccc12 (stereo not drawn) | 54.7% | solubility [3]: Insoluble |
| CCC(C)C(NC(=O)c1ccccc1)C(=O)N1CCc2ccccc21 (stereo not drawn) | 36.8% | Activity [2]: < 70%; Kd (Major prion protein; read-out: Kd): 51.2 µM |
| O=C(Cc1coc2cc3c(cc12)CCC3)N1CCc2ccccc21 | 63.7% | – |
| Cc1cccc2cc(C#N)c(N3CCCN(C(=O)C4CCC4)CC3)nc12 | 50.6% | – |
| O=C(CSc1ncnc2sc3c(c12)CCC3)NCC1CCCO1 (stereo not drawn) | – | Kd (Major prion protein): Not Active |
| O=C(COC(=O)c1c2c(nc3ccccc13)CCC2)NC1CCCC1 | 62.9% | – |
| Cc1cccc(NC(=O)N2CCCC2C(=O)NC2CCCC2)c1 (stereo not drawn) | 63.2% | – |
| Cc1ccc2c(c1)c1c(n2CC(O)CN2CCCCC2)C(=O)CCC1 (stereo not drawn) | 51.3% | – |
| O=C(CN1C(=O)COc2ccccc21)N1CCCc2ccccc21 | 57.5% | – |
| CC1CCCCC1NC(=O)COc1ncnc2sc3c(c12)CCC3 (stereo not drawn) | 68.8% | – |
